{
  "source": "ChEMBL document CHEMBL2169747",
  "about": "“Synthesis and biological properties of highly sequence-specific-alkylating N-methylpyrrole-N-methylimidazole polyamide conjugates” (J Med Chem, 2012)",
  "key": {"A549 [1]": {"tested_on": "A549", "experiment": "Downregulation of ADH1A gene expression in human A549 cells at 26 nM after 12 hrs by microarray analysis relative to control", "type": "functional", "in_short": "(§1)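 A549 cells, 4 × 10^5 per 60 mm dish, were exposed to conjugate for 12 h in medium with 0.1% DMSO; vehicle control was 0.1% DMSO. Whole human genome (~25 000 genes) expression was profiled by microarray and expression compared with the control.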"}, "A549 [2]": {"tested_on": "A549", "experiment": "Downregulation of MYCBP2 gene expression in human A549 cells at 26 nM after 12 hrs by microarray analysis relative to control", "type": "functional", "in_short": "as §1"}, "A549 [3]": {"tested_on": "A549", "experiment": "Downregulation of DPYD gene expression in human A549 cells at 26 nM after 12 hrs by microarray analysis relative to control", "type": "functional", "in_short": "as §1"}, "Mus musculus": {"tested_on": "Mus musculus", "experiment": "Toxicity in BALB/c nu/nu mouse at 0.50 mg/kg, ip for 14 days", "type": "organism-based", "parameters": "dose 0.5 mg/kg, route intraperitoneal", "conditions": "in vivo, 0.5 mg/kg, 336 h", "in_short": "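Pre-test in male BALB/c-nu/nu mice without xenografts. Naked conjugate was dissolved in 100% DMSO and given ip at 0.50 mg/kg (12.5 μg/mouse). Liposomal conjugate (0.33 mg/mL in 17 mM lipid, hydrated with water and sonicated) was given iv at 1.6 mg/kg (41 μg/mouse), 125 μL single dose.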"}, "A549 [4]": {"tested_on": "A549", "experiment": "Downregulation of NP_940865.1 gene expression in human A549 cells at 26 nM after 12 hrs by microarray analysis relative to control", "type": "functional", "in_short": "(§2)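 A549 cells (RPMI-1640, 10% heat-inactivated FBS, penicillin/streptomycin, 37 °C, 5% CO2) seeded at 4 × 10^5 per 60 mm dish. Exposed 12 h to conjugate at 21, 26, 34 or 100 nM in medium with 0.1% DMSO, against 0.1% DMSO control. Whole-genome (~25 000 genes) expression profiled by microarray.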"}, "DU-145": {"tested_on": "DU-145", "experiment": "Antitumor activity against human DU145 cells xenografted in BALB/c-nu/nu mouse assessed as effect on tumor growth at 1.6 mg/kg, iv administered as liposomal conjugate for 14 days", "type": "functional, organism-based", "parameters": "dose 1.6 mg/kg", "in_short": "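Male BALB/c-nu/nu mice (5 weeks, 15−22 g) with subcutaneous right-subaxillary A549 or DU145 xenografts (3 × 10^6 cells/mouse), grouped by tumor size. Liposomes were made from a lipid film hydrated in water and bath-sonicated 2 h, giving 330 μg/mL conjugate in 17 mM lipid. A single 125 μL intravenous dose (41 μg/mouse) was given on day 0. Tumor size and weight were read every other day for 14 days. n = 5 or 6.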"}, "A549 [5]": {"tested_on": "A549", "experiment": "Upregulation of HES2 gene expression in human A549 cells at 26 nM after 12 hrs by microarray analysis relative to control", "type": "functional", "in_short": "(§3)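 4 ×10^5 A549 cells seeded per 60 mm dish and treated 12 h with conjugate (21, 26, 34 or 100 nM) in medium; control medium contained 0.1% DMSO, with conjugates added as 0.1% DMSO solutions. Whole human genome (~25 000 genes) expression profiled by microarray against the DMSO control. A549 culture: RPMI-1640 with 10% heat-inactivated FBS, penicillin/streptomycin, 37 °C, 5% CO2.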"}, "A549 [6]": {"tested_on": "A549", "experiment": "Upregulation of GDF15 gene expression in human A549 cells at 26 nM after 12 hrs by microarray analysis relative to control", "type": "functional", "in_short": "as §3"}, "A549 [7]": {"tested_on": "A549", "experiment": "Upregulation of CDKN1A gene expression in human A549 cells at 26 nM after 12 hrs by microarray analysis relative to control", "type": "functional", "in_short": "as §3"}, "A549 [8]": {"tested_on": "A549", "experiment": "Upregulation of RRAD gene expression in human A549 cells at 26 nM after 12 hrs by microarray analysis relative to control", "type": "functional", "in_short": "as §3"}, "A549 [9]": {"tested_on": "A549", "experiment": "Downregulation of RABGAP1L gene expression in human A549 cells at 26 nM after 12 hrs by microarray analysis relative to control", "type": "functional", "in_short": "as §2"}, "A549 [10]": {"tested_on": "A549", "experiment": "Upregulation of MDM2 gene expression in human A549 cells at 26 nM after 12 hrs by microarray analysis relative to control", "type": "functional", "in_short": "as §3"}, "A549 [11]": {"tested_on": "A549", "experiment": "Downregulation of SLC4A4 gene expression in human A549 cells at 26 nM after 12 hrs by microarray analysis relative to control", "type": "functional", "in_short": "as §2"}, "A549 [12]": {"tested_on": "A549", "experiment": "Downregulation of XP_375606.2 gene expression in human A549 cells at 26 nM after 12 hrs by microarray analysis relative to control", "type": "functional", "in_short": "as §2"}, "A549 [13]": {"tested_on": "A549", "experiment": "Downregulation of Q9Y6Z5 gene expression in human A549 cells at 26 nM after 12 hrs by microarray analysis relative to control", "type": "functional", "in_short": "as §2"}, "A549 [14]": {"tested_on": "A549", "experiment": "Upregulation of GLS2 gene expression in human A549 cells at 34 nM after 12 hrs by microarray analysis relative to control", "type": "functional", "in_short": "as §3"}, "A549 [15]": {"tested_on": "A549", "experiment": "Downregulation of NP_115632.1 gene expression in human A549 cells at 34 nM after 12 hrs by microarray analysis relative to control", "type": "functional", "in_short": "as §1"}, "A549 [16]": {"tested_on": "A549", "experiment": "Downregulation of GTDC1 gene expression in human A549 cells at 34 nM after 12 hrs by microarray analysis relative to control", "type": "functional", "in_short": "as §1"}, "A549 [17]": {"tested_on": "A549", "experiment": "Downregulation of HIST1H2AC gene expression in human A549 cells at 34 nM after 12 hrs by microarray analysis relative to control", "type": "functional", "in_short": "as §1"}, "A549 [18]": {"tested_on": "A549", "experiment": "Downregulation of NBEA gene expression in human A549 cells at 34 nM after 12 hrs by microarray analysis relative to control", "type": "functional", "in_short": "as §1"}, "A549 [19]": {"tested_on": "A549", "experiment": "Upregulation of CDKN1A gene expression in human A549 cells at 34 nM after 12 hrs by microarray analysis relative to control", "type": "functional", "in_short": "as §3"}, "A549 [20]": {"tested_on": "A549", "experiment": "Downregulation of PTPRK gene expression in human A549 cells at 34 nM after 12 hrs by microarray analysis relative to control", "type": "functional", "in_short": "as §2"}, "A549 [21]": {"tested_on": "A549", "experiment": "Upregulation of MDM2 gene expression in human A549 cells at 34 nM after 12 hrs by microarray analysis relative to control", "type": "functional", "in_short": "as §3"}, "A549 [22]": {"tested_on": "A549", "experiment": "Upregulation of NP_997213.1 gene expression in human A549 cells at 34 nM after 12 hrs by microarray analysis relative to control", "type": "functional", "in_short": "as §3"}, "A549 [23]": {"tested_on": "A549", "experiment": "Downregulation of ZNF407 gene expression in human A549 cells at 34 nM after 12 hrs by microarray analysis relative to control", "type": "functional", "in_short": "as §2"}, "A549 [24]": {"tested_on": "A549", "experiment": "Downregulation of Q9P223 gene expression in human A549 cells at 34 nM after 12 hrs by microarray analysis relative to control", "type": "functional", "in_short": "as §2"}, "A549 [25]": {"tested_on": "A549", "experiment": "Downregulation of LAMA2 gene expression in human A549 cells at 34 nM after 12 hrs by microarray analysis relative to control", "type": "functional", "in_short": "as §1"}, "A549 [26]": {"tested_on": "A549", "experiment": "Upregulation of U124 gene expression in human A549 cells at 34 nM after 12 hrs by microarray analysis relative to control", "type": "functional", "in_short": "as §3"}, "A549 [27]": {"tested_on": "A549", "experiment": "Downregulation of ZNF291 gene expression in human A549 cells at 34 nM after 12 hrs by microarray analysis relative to control", "type": "functional", "in_short": "as §2"}, "A549 [28]": {"tested_on": "A549", "experiment": "Downregulation of Q8NBA2 gene expression in human A549 cells at 34 nM after 12 hrs by microarray analysis relative to control", "type": "functional", "in_short": "as §2"}, "A549 [29]": {"tested_on": "A549", "experiment": "Downregulation of ACTG gene expression in human A549 cells at 34 nM after 12 hrs by microarray analysis relative to control", "type": "functional", "in_short": "as §1"}, "A549 [30]": {"tested_on": "A549", "experiment": "Upregulation of BTG2 gene expression in human A549 cells at 34 nM after 12 hrs by microarray analysis relative to control", "type": "functional", "in_short": "as §3"}},
  "note": "Activity calls are given as the source filed them. The calls are words filed in the database; no cut-off is given here.",
  "data": [
    {"smiles": "CC(=O)Nc1cn(C)c(C(=O)Nc2cc(C(=O)Nc3cc(C(=O)NCCC(=O)Nc4cc(C(=O)NCCCC(=O)Nc5cc(C(=O)NCCC(=O)Nc6cn(C)c(C(=O)Nc7ccc8[nH]c(C(=O)N9CC(CCl)c%10c9cc(O)c9ccccc%109)cc8c7)n6)n(C)c5)n(C)c4)n(C)c3)n(C)c2)n1", "note": "(racemic)", "values": [
      {"measurement": "fold change (FC)", "setting": "A549 [1]", "value": 0.317},
      {"measurement": "fold change (FC)", "setting": "A549 [2]", "value": 0.338},
      {"measurement": "fold change (FC)", "setting": "A549 [3]", "value": 0.115},
      {"measurement": "Activity", "setting": "Mus musculus", "value": "Non-toxic"},
      {"measurement": "fold change (FC)", "setting": "A549 [4]", "value": 0.322},
      {"measurement": "Activity", "setting": "DU-145", "value": "Active"},
      {"measurement": "fold change (FC)", "setting": "A549 [5]", "value": 9.4},
      {"measurement": "fold change (FC)", "setting": "A549 [6]", "value": 5.5},
      {"measurement": "fold change (FC)", "setting": "A549 [7]", "value": 8.2},
      {"measurement": "fold change (FC)", "setting": "A549 [8]", "value": 6},
      {"measurement": "fold change (FC)", "setting": "A549 [9]", "value": 0.155},
      {"measurement": "fold change (FC)", "setting": "A549 [10]", "value": 8.1},
      {"measurement": "fold change (FC)", "setting": "A549 [11]", "value": 0.273},
      {"measurement": "fold change (FC)", "setting": "A549 [12]", "value": 0.35},
      {"measurement": "fold change (FC)", "setting": "A549 [13]", "value": 0.356}
    ]},
    {"smiles": "CC(=O)Nc1cn(C)c(C(=O)Nc2cn(C)c(C(=O)Nc3cc(C(=O)NCCC(=O)Nc4cc(C(=O)NCCCC(=O)Nc5cn(C)c(C(=O)NCCC(=O)Nc6cn(C)c(C(=O)Nc7ccc8[nH]c(C(=O)N9CC(CCl)c%10c9cc(O)c9ccccc%109)cc8c7)n6)n5)n(C)c4)n(C)c3)n2)n1", "note": "(racemic)", "values": [
      {"measurement": "fold change (FC)", "setting": "A549 [14]", "value": 6.7},
      {"measurement": "fold change (FC)", "setting": "A549 [15]", "value": 0.273},
      {"measurement": "fold change (FC)", "setting": "A549 [16]", "value": 0.307},
      {"measurement": "fold change (FC)", "setting": "A549 [17]", "value": 0.329},
      {"measurement": "fold change (FC)", "setting": "A549 [18]", "value": 0.152},
      {"measurement": "fold change (FC)", "setting": "A549 [19]", "value": 7.8},
      {"measurement": "fold change (FC)", "setting": "A549 [20]", "value": 0.189},
      {"measurement": "fold change (FC)", "setting": "A549 [21]", "value": 8.9},
      {"measurement": "fold change (FC)", "setting": "A549 [22]", "value": 6},
      {"measurement": "fold change (FC)", "setting": "A549 [23]", "value": 0.241},
      {"measurement": "fold change (FC)", "setting": "A549 [24]", "value": 0.258},
      {"measurement": "fold change (FC)", "setting": "A549 [25]", "value": 0.3},
      {"measurement": "fold change (FC)", "setting": "A549 [26]", "value": 5.6},
      {"measurement": "fold change (FC)", "setting": "A549 [27]", "value": 0.311},
      {"measurement": "fold change (FC)", "setting": "A549 [28]", "value": 0.276},
      {"measurement": "fold change (FC)", "setting": "A549 [29]", "value": 0.307},
      {"measurement": "fold change (FC)", "setting": "A549 [30]", "value": 9.7}
    ]}
  ]
}
